In ChEMBL document CHEMBL3046895, “Molecular mechanism of enantioselective inhibition of acetolactate synthase by imazethapyr enantiomers” (J Agric Food Chem, 2010):
Calls of active or inactive are those of the source. The calls are words filed in the database; no cut-off is given here.

Columns and labels:
Type in all cases: protein assay
[1] = target: T1, Acetolactate synthase (Zea mays) (UniProt Q41768+Q41769); experiment: Inhibition of in vitro ALS activity in first leaf of the plant grew out Zea mays (maize) seedlings measured at 520 OD/ mg of protein/hr at 400 ug/L at 37 degC
T1 sequence (Q41768 whole entry, looked up): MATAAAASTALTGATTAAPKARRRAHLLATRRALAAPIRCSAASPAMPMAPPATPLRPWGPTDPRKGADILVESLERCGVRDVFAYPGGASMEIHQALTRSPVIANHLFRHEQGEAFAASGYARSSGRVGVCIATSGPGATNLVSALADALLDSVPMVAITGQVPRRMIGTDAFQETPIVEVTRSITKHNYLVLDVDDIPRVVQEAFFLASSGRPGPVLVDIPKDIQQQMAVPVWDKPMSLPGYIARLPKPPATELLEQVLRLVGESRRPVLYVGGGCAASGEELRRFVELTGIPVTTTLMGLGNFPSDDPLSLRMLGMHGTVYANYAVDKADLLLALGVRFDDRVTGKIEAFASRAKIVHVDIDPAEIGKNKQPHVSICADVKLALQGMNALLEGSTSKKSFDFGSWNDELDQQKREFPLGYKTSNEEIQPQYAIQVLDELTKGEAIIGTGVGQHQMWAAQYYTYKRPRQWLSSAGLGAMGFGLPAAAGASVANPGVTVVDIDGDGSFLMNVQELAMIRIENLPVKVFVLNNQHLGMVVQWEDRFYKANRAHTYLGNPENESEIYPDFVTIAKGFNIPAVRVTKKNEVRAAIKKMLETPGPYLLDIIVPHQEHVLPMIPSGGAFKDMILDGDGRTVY
T1 sequence (Q41769 whole entry, looked up): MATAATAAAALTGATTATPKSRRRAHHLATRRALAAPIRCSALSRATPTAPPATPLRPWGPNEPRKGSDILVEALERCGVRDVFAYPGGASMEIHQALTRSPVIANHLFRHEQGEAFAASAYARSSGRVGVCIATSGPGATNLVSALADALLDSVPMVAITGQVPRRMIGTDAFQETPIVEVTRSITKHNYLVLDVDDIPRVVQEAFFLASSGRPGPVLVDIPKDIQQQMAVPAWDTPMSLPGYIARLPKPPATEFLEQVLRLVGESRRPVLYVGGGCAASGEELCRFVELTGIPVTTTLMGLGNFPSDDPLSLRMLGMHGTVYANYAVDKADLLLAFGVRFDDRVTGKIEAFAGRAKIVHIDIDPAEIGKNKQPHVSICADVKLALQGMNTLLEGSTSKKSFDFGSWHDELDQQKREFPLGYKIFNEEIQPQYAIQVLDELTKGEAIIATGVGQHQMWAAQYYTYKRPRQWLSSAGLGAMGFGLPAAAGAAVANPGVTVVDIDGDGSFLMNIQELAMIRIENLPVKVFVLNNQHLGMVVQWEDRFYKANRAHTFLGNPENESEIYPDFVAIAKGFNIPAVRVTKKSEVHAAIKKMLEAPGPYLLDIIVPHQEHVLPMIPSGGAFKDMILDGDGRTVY
In short: (§1)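 Maize seedlings were treated in vivo, once the first leaf emerged, with herbicide in distilled water at 0, 100, 200, 400 and 800 μg L-1. Uppermost-expanded leaves were harvested 24 h later. ALS was extracted, precipitated with 50% (NH4)2SO4 at 4 °C, and assayed with 30 mM pyruvate, TPP and FAD at pH 7 for 1 h at 37 °C. Acetoin was read at A520 and normalised to Coomassie protein.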

[2] = target: T1, Acetolactate synthase (Zea mays); experiment: Inhibition of in vitro ALS activity in first leaf of the plant grew out Zea mays (maize) seedlings measured at 520 OD/ mg of protein/hr at 800 ug/L at 37 degC; in short: as §1
[3] = target: T1, Acetolactate synthase (Zea mays); experiment: Inhibition of in vitro ALS activity in first leaf of the plant grew out Zea mays (maize) seedlings measured at 520 OD/ mg of protein/hr at 200 ug/L at 37 degC; in short: as §1
[4] = target: T1, Acetolactate synthase (Zea mays); experiment: Inhibition of in vitro ALS activity of Zea mays (maize) at 25 mg/L at 37 degC
In short: (§2)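 ALS came from uppermost-expanded leaves of 5-day maize seedlings, using a 50% (NH4)2SO4 pellet. Inhibitor was dried from acetone in the tubes at 0, 0.04, 0.2, 1, 5 and 25 mg L-1. The assay used 30 mM pyruvate, 1 mM MgCl2, 1 mM TPP, 20 μM FAD and 50 mM K-phosphate at pH 7, run for 1 h at 37 °C. It was stopped with H2SO4, decarboxylated for 15 min at 60 °C, developed with creatine/α-naphthol, and read at A520.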

[5] = target: T1, Acetolactate synthase (Zea mays); experiment: Inhibition of in vitro ALS activity of Zea mays (maize) at 200 ug/L at 37 degC; in short: as §2
[6] = target: T1, Acetolactate synthase (Zea mays); experiment: Inhibition of in vitro ALS activity in first leaf of the plant grew out Zea mays (maize) seedlings measured at 520 OD/ mg of protein/hr at 100 ug/L at 37 degC; in short: as §1

Work on `CCc1cnc(C2=NC(C)(C(C)C)C(=O)N2)c(C(=O)O)c1` (racemic) yielded an OD [1] of 2.26 h⁻¹, an OD [2] of 1.9 h⁻¹ and an OD [3] of 4.41 h⁻¹. For the same molecule, the inhibition [4] was “Active”, the inhibition [5] was 19.8% and the OD [6] was 7.6 h⁻¹.
`CCc1cnc(C2=N[C@](C)(C(C)C)C(=O)N2)c(C(=O)O)c1` gave an OD [1] of 1.56 h⁻¹, an OD [2] of 0.97 h⁻¹ and an OD [3] of 3.39 h⁻¹. For the same molecule, the inhibition [4] was “Active”, the inhibition [5] was 28.9% and the OD [6] was 7.14 h⁻¹.
Molecule `CCc1cnc(C2=N[C@@](C)(C(C)C)C(=O)N2)c(C(=O)O)c1` has an OD [1] of 3.18 h⁻¹, an OD [2] of 2.06 h⁻¹ and an OD [3] of 6.34 h⁻¹. For the same molecule, the inhibition [4] was “Active”, the inhibition [5] was 3.8% and the OD [6] was 7.96 h⁻¹.
